# Screens as filed in PubChem.
# Many of the other results were omitted from the sample, so hits are more common in it than they were.
# IDH1 mut inh: blocks human IDH1 R132H reductase activity | O75874 | diaphorase/resazurin fluorescence, 60 min | inhibition, % at 10 µM | hit rate 0.18% among 70,000 | AID 624101; in the data active means inhibition above about 34%; inconclusive means no clear call, values can overlap the other calls; inactive means below about 11%;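 further: 0% = DMSO and 100% = no enzyme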
# Target sequence (O75874 whole entry R132H): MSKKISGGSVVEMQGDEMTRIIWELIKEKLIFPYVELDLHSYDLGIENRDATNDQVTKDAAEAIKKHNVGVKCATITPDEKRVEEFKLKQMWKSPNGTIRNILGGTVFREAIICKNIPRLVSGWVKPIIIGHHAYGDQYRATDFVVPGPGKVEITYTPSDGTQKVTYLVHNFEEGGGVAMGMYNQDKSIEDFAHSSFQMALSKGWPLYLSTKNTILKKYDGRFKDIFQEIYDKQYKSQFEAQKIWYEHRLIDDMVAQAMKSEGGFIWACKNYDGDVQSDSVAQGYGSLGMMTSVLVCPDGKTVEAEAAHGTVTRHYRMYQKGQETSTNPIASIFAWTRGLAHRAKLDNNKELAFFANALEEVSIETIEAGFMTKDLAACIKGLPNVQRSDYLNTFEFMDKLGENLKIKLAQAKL
# GASC1 inh: KDM4C (human) demethylase inhibition; Q9H3R0; GST-KDM4C 2-372, H3K9me3 peptide, LANCE TR-FRET; inhibition, % at 12.5 µM; hit rate 0.15% among 96,000;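 active means mean replicate inhibition above about 25%, with at least 55% of replicates also reaching it, limit read from the data, passing the limit was not always enough; inconclusive means only one of those two conditions met; inactive means neither condition met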
#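 reagent = H3K9me3 peptide substrate, Fe(II), 2-oxoglutarate | system = GST-tagged GASC-1 (JMJD2C) catalytic fragment, aa 2-372 | amount = enzyme final amount 10 nM | read-out = Fall in 671/618 emission ratio as inhibition | medium = HEPES buffer, pH 7.5, plus ascorbate | schedule = 30 min reaction, 60 min detection, RT | measured by = LANCE TR-FRET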
# T cruzi growth-1: T. cruzi proliferation inhibition; T. cruzi beta-gal in NIH3T3, GalScreen luminescence, 90 h; inhibition, % at 8.34 µM; hit rate 5.9% among 77,000; AID 624255;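 active means mean inhibition above about 93%, with at least 55% of replicates each passing it, limit read from the data, passing the limit was not always enough; inconclusive means only one of those two conditions holds; inactive means neither condition holds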
# T cruzi growth-2: blocks T. cruzi growth in NIH3T3 host cells | shares compounds with T cruzi growth-1 | T. cruzi beta-gal in NIH3T3, GalScreen luminescence, 90 h | inhibition, % at 8.35 µM | hit rate 72% among 5,600;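 active means mean replicate inhibition above about 95% and at least 55% of replicates individually reaching it, limit read from the data; inconclusive means only one of the two criteria is met; inactive means neither criterion is met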
# T cruzi growth-3: inhibitors of T. cruzi proliferation; shares compounds with T cruzi growth-1; hit rate 21% among 5,600; T. cruzi beta-gal in NIH3T3, GalScreen luminescence, 90 h; inhibition, % at 2.09 µM; AID 651740;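 active means mean inhibition above about 95%, with at least 55% of replicates also reaching it, limit read from the data; inconclusive means meets just one of the two conditions; inactive means meets neither condition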;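 further: plate controls were neutral control median for no effect and positive control median for full effect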
# NIH3T3 tox: kills mouse NIH/3T3 fibroblasts. hit rate 14% among 5,600. cytotoxicity (signal decrease), % at 8.35 µM. shares compounds with T cruzi growth-1. NIH/3T3 viability, CellTiter-Glo ATP luminescence, 90 h;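 active means mean signal decrease across replicates above about 35% based on untreated-well scatter, with enough replicates individually passing, limit read from the data; inconclusive means no rule stated though some were filed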;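 further: 0% = median of neutral control wells and 100% = median of positive control wells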
# 3T3 cytotox 2: cytotoxicity in mouse NIH/3T3 fibroblasts. inhibition, % at 24.9 µM. hit rate 56% among 5,600. NIH/3T3 viability, CellTiter-Glo ATP luminescence, 90 h. shares compounds with T cruzi growth-1;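 active means mean loss of cell viability signal at or above a set limit, and enough replicates individually reaching it; inconclusive means meets only the mean limit or only the replicate share; inactive means meets neither condition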;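 further: 0% = median of neutral control wells and 100% = median of positive control wells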
# Numbers without * were called inactive; ? = inconclusive; . = not tested or not shown; ! = not confirmed by another sample.
SMILES,IDH1 mut inh,GASC1 inh,T cruzi growth-1,T cruzi growth-2,T cruzi growth-3,NIH3T3 tox,3T3 cytotox 2
C[C@H]1CN([C@@H](C)CO)C(=O)c2cc(NS(=O)(=O)c3ccc(F)cc3)ccc2O[C@H]1CN(C)Cc1ccc(Cl)c(Cl)c1,.,0,63,.,.,.,.
COc1cccc(N(CC(=O)Nc2c(C)n(C)n(-c3ccccc3)c2=O)S(C)(=O)=O)c1,0,.,.,.,.,.,.
CCc1cccc(C)c1NC(=O)CSc1nnc(-c2ccccc2)o1,0,.,.,.,.,.,.
C[C@@H]1CN([C@H](C)CO)C(=O)Cc2cc(NC(=O)C3CC3)ccc2O[C@H]1CN(C)Cc1ccc(-c2ccccc2)cc1,2,2,16,.,.,.,.
C[C@H]1CN([C@@H](C)CO)S(=O)(=O)c2ccc(C3=CCCC3)cc2O[C@@H]1CN(C)C(=O)C1CCCCC1,.,-1,105*!,102*!,71,-6,57*!
C[C@@H]1CN([C@@H](C)CO)C(=O)c2cccc(N(C)C)c2O[C@H]1CN(C)Cc1ccc(C(F)(F)F)cc1,-1,1,43,.,.,.,.
CCNC(=O)[C@H]1[C@H](CO)[C@H]2Cn3c(ccc(-c4ccccc4)c3=O)[C@H]2N1Cc1ccccc1,.,3,52,.,.,.,.
C[C@H]1CN([C@@H](C)CO)S(=O)(=O)c2ccc(/C=C/c3ccccc3)cc2O[C@H]1CN(C)Cc1cncnc1,-2,2,103*,95*,78,57*,46*
CCc1cnc(N2[C@H](C#N)[C@H](c3ccccc3)[C@@H]2CO)s1,.,-1,-6,.,.,.,.
N#C[C@H]1[C@@H](c2ccc(C#CC3(O)CCCC3)cc2)[C@H](CO)N1C(=O)C1CC1,.,1,100*,104*,94,8,56*
N#C[C@H]1[C@H](c2ccc(C#CC3(O)CCCC3)cc2)[C@H](CO)N1C(=O)C1CCC1,.,1,100*,107*,66,15,64*
O=C(NCc1ccco1)c1cc([N+](=O)[O-])ccc1Sc1nc2ccccc2[nH]1,0,.,.,.,.,.,.
COC(=O)c1cc(NC(=O)CN(c2cc(Cl)c(Cl)cc2Cl)S(C)(=O)=O)ccc1Cl,1,.,.,.,.,.,.
CN1c2ccc(-c3cccc(C#N)c3)cc2[C@@H]2[C@@H](CCN2C(=O)Cc2ccccn2)[C@@H]1CO,.,-1,106*,102*,51,-11,36*
COc1ccc(S(=O)(=O)N(C)C[C@H]2OCc3cnnn3CCCC(=O)N([C@@H](C)CO)C[C@H]2C)cc1,.,0,?,7,24,2,4
CCn1nc(C)c(NC(=S)NCc2ccco2)c1C,0,.,.,.,.,.,.
O=C(Nc1ccccc1C(=O)OCc1cccc([N+](=O)[O-])c1)c1ccccc1,0,.,.,.,.,.,.
O=C(C[C@@H]1C[C@@H]2c3cc(NC(=O)Nc4ccccc4F)ccc3O[C@@H]2[C@H](CO)O1)NC1CCCCC1,0,1,-10,.,.,.,.
Cc1nn(C(C)(C)C)c(OC(=O)c2cccc(Br)c2)c1S(=O)(=O)c1ccccc1,0,.,.,.,.,.,.
O=C(Nc1ccccc1)N1CCCCN2[C@H](CO)[C@H](c3ccc(C#Cc4ccccn4)cc3)[C@H]2C1,.,-1,104*,99*,61,-8,13
Cc1nc(SCc2csc(C)n2)c2c3c(sc2n1)CCCC3,0,.,.,.,.,.,.
C[C@@H]1CCCCO[C@H](CN(C)C(=O)NC2CCCCC2)[C@H](C)CN([C@@H](C)CO)C(=O)c2cc(NC(=O)Nc3cccc4ccccc34)ccc2O1,1,-2,108*,106*,77,-28,-2
CN1C(=O)c2cc(NS(=O)(=O)c3cccc(F)c3)ccc2OC[C@@H]2O[C@H](CC(=O)NCCN3CCCCC3)CC[C@@H]21,.,3,97*,85,88,-30,-4
CC(C)C#Cc1ccc2c(c1)O[C@@H](CN(C)Cc1ccccn1)[C@@H](C)CN([C@H](C)CO)S2(=O)=O,.,.,79,.,.,.,.
CCCNC(=O)Nc1ccc2c(c1)OC[C@@H](C)N(C(=O)C1CCOCC1)C[C@H](C)[C@@H](OC)CN(C)C2=O,0,3,-4,.,.,.,.
SMILES,IDH1 mut inh,GASC1 inh,T cruzi growth-1,T cruzi growth-2,T cruzi growth-3,NIH3T3 tox,3T3 cytotox 2
COc1ccc(NC(=O)Nc2ccc3c(c2)C(=O)N([C@H](C)CO)C[C@@H](C)[C@@H](CN(C)Cc2ccc4c(c2)OCO4)OCCCC[C@H](C)O3)cc1,-1,.,92,.,.,.,.
O=C(C[C@H]1CC[C@H]2[C@@H](COC[C@H](O)CN2Cc2cccc(C(F)(F)F)c2)O1)NCc1ccccc1,.,0,24,.,.,.,.
C[C@@H]1CN([C@@H](C)CO)S(=O)(=O)c2ccc(C#CC3CC3)cc2O[C@@H]1CN(C)C(=O)c1cccc(F)c1,.,0,.,.,.,.,.
C[C@H]1CN([C@@H](C)CO)S(=O)(=O)c2ccc(C#Cc3ccccn3)cc2O[C@H]1CN(C)CC1CC1,0,-1,20,.,.,.,.
NC(=O)c1c(NC(=O)COc2ccc(Br)cc2Cl)sc2c1CCCC2,0,.,.,.,.,.,.
c1ccc2[nH]c(CSc3ncnc4sc5c(c34)CCCC5)nc2c1,0,.,.,.,.,.,.
COc1ccc(NC(=O)Nc2ccc3c(c2)C(=O)N([C@H](C)CO)C[C@H](C)[C@@H](CN(C)CC2CCCCC2)OCCCC[C@H](C)O3)cc1,.,-1,96*,105*,112*,24,105*
COC(=O)CN(c1cccc(C)c1)S(=O)(=O)c1ccc(Cl)c(Cl)c1,-1,.,.,.,.,.,.
CS(=O)(=O)N(CC(=O)Nc1ccc(Cl)c(C(F)(F)F)c1)c1cccc([N+](=O)[O-])c1,0,.,.,.,.,.,.
C[C@H](CO)N1C[C@H](C)[C@H](CN(C)S(=O)(=O)c2cn(C)cn2)Oc2cc(C#Cc3cccc(F)c3)ccc2S1(=O)=O,2,-2,42,.,.,.,.
COc1ccc(NC(=O)CCCN2C(=O)c3ccccc3C2=O)cc1Cl,0,.,.,.,.,.,.
CO[C@H]1CN(C)C(=O)c2cc(NS(=O)(=O)c3ccc(C)cc3)ccc2OC[C@@H](C)N(Cc2nccs2)C[C@H]1C,-1,-1,107*,104*,25,-3,40*
C[C@H](CO)N1C[C@H](C)[C@H](CN(C)Cc2ccc(F)cc2)Oc2cc(C#Cc3ccccn3)ccc2S1(=O)=O,-11,-6,124*,109*,93,-28,9
O=C1CC(SCCc2nc3ccccc3[nH]2)C(=O)N1c1cccc(F)c1 (stereo unspecified),0,.,.,.,.,.,.
C[C@@H]1CCCCO[C@@H](CN(C)Cc2ccc(Cl)c(Cl)c2)[C@H](C)CN([C@H](C)CO)C(=O)c2cc(NS(=O)(=O)c3cccs3)ccc2O1,.,-1,?,109*,113*,-30,107*
Cc1ccc(S(=O)(=O)Nc2ccc3c(c2)C(=O)N([C@@H](C)CO)C[C@H](C)[C@@H](CN(C)C(=O)Nc2cccc4ccccc24)OCCCC[C@H](C)O3)cc1,0,-3,93,.,.,.,.
